pIC50: −log10 of the molar value. Calls of active or inactive are those of the source. The calls are words filed in the database; no cut-off is given here. Square brackets hold non-standard residues; d marks the D form. Peptide text beside a SMILES is read from it. * marks the point of attachment. ξ: configuration not given here. Boc = CC(C)(C)OC(=O)*; ξV = CC(C)C(N)C(=O)O
Key:
[1] = Inhibition of chlamydia trachomatis HtrA using MCA-ENLHLPLPIIF-DNP as substrate by FRET or pNA assay
Summary of the method: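 Recombinant CtHtrA at 0.5 mg/mL stock, preincubated with inhibitor in DMSO in 50 mM Tris/20 mM MgCl2, pH 7.0, for 20 min at 37 °C. Reaction started with quenched fluorescent peptide (methoxycoumarin fluorophore, DNP quencher; 1 mg/mL stock in 50% isopropanol). Fluorescence read immediately at ex 340/em 405 nm over 50 cycles.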

[2] = (§1) Inhibition of recombinant chlamydia trachomatis serovar L2 434/Bu/ATCC VR-902B HtrA expressed in Escherichia coli BL21(DE3) using MeOCoum-ENLHLPLPIIF-NH-DNP as fluorescent mimotope preincubated for 20 mins followed by mimotope addition in presence of fluorophore 7-methoxycoumarin-4-acetic acid by plate reader based fluorescence assay; set-up: species or system Chlamydia trachomatis 434/Bu
Trypsin = Trypsin (Homo sapiens, UniProt P07477+P07478+P35030); assay: Inhibition of human trypsin using Nalpha-benzoyl-DL-R-pNA as substrate preincubated for 15 mins followed by substrate addition and measured every 15 secs for 5 mins; format: protein assay
Summary of the method: (§2)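 Enzyme and inhibitor (in DMSO) were preincubated at 37 °C for 15 min in 0.10 M Tris-HCl, pH 8.1, with 0.02 M CaCl₂. The pNA substrate was added to start the reaction. A405 was monitored every 15 s over 5 min at 37 °C. Runs were in triplicate, and inhibition was expressed as percent enzyme activity remaining.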

Chlamydia trachomatis [3] = assay: (§3) Antibacterial activity against Chlamydia trachomatis D/UW-3/Cx strain infected in mouse McCoy cells assessed as inclusion forming units at 100 uM treated 16 hrs post infection measured at 44 hrs post-infection by Evan's blue staining based-confocal microscopic analysis (reference value: 62 +/- 8.5 10^5U/mL); format: functional
[4] = Inhibition of bovine pancreas chymotrypsin using AAPF-pNA as substrate preincubated for 15 mins followed by substrate addition and measured every 15 secs for 5 mins; set-up: species or system Bos taurus; summary of the method: as §2
Neutrophil elastase = biological target: T1, Neutrophil elastase (Homo sapiens, UniProt P08246); assay: Inhibition of human neutrophil elastase using AAPV-pNA as substrate preincubated for 15 mins followed by substrate addition and measured every 15 secs for 5 mins; summary of the method: as §2
T1 sequence (P08246 whole entry): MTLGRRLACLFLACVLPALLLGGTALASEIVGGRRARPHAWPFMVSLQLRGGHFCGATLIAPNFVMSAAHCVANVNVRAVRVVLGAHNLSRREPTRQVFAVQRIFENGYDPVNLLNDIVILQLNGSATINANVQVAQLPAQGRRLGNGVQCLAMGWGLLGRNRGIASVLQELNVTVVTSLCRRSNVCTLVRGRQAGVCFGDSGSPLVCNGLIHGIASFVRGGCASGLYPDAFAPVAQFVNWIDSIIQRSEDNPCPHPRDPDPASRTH

[5] = tested on: Chlamydia trachomatis 434/Bu; assay: as §1, with “Potency index, ratio of JO146 IC50 to compound IC50 for inhibition” for “Inhibition”
[6] = tested on: Chlamydia trachomatis 434/Bu; assay: as §1, with “Activation of recombinant” for “Inhibition of recombinant”, “fluorescent mimotope at <50 uM preincubated for” for “fluorescent mimotope preincubated for”
Chlamydia trachomatis [7] = assay: as §3, with “trachomatis D/UW-3/Cx infected in” for “trachomatis D/UW-3/Cx strain infected in”, “assessed as reduction in inclusion forming” for “assessed as inclusion forming”; format: functional
Chlamydia pecorum [8] = assay: as §3, with “pecorum IPA ATCC VR629” for “trachomatis D/UW-3/Cx strain”, “342.55646” for “62”, “6.53872” for “8.5”; format: functional
Chlamydia pecorum [9] = assay: Antibacterial activity against Chlamydia pecorum IPA ATCC VR629 infected in mouse McCoy cells assessed as reduction in inclusion forming units at 100 uM treated 16 hrs post infection measured at 44 hrs post-infection by Evan's blue staining based-confocal microscopic analysis (reference value: 342.55646 +/- 6.53872 10^5U/mL); format: functional

Row | Compound | pIC50 [1] | pIC50 [2] | IC50 (Trypsin) | Activity (Chlamydia trachomatis [3]) | pIC50 [4] | pIC50 (Neutrophil elastase) | Ratio IC50 [5] | Activity [6] | Activity (Chlamydia trachomatis [7]) | Activity (Chlamydia pecorum [8]) | Activity (Chlamydia pecorum [9])
1 | CC(C)C(NC(=O)[C@@H]1CCCN1C(=O)[C@@H](NC(=O)OC(C)(C)C)C(C)C)P(=O)(Oc1ccccc1)Oc1ccccc1 (stereo not given in full) | 4.90 | 3.45 to 4.89 | > 500 µM | 0.00434 ×10⁵ U/mL | < 3.30 | 6.08 | – | – | – | – | –
2 | CC(C)C(NC(=O)[C@@H]1CCCN1C(=O)[C@H](C)NC(=O)OC(C)(C)C)P(=O)(Oc1ccccc1)Oc1ccccc1 (stereo not given in full) | 4.33 | – | – | – | – | – | – | – | – | – | –
3 | CC(C)C(NC(=O)[C@@H]1CCCN1C(=O)[C@@H](NC(=O)OC(C)(C)C)C(C)C)C(=O)C(N)=O (stereo not given in full) | – | < 3.30 | – | 29.07 ×10⁵ U/mL | – | – | inactive | – | – | – | –
4 | CC(C)C(NC(=O)[C@@H]1CCCN1C(=O)[C@@H](NC(=O)OC(C)(C)C)C(C)C)B(O)O (stereo not given in full) | – | < 3.30 | – | 0.09939 ×10⁵ U/mL | – | – | – | Active | 3 log10CFU | – | –
5 | CCN(C)C(=O)C(NC(=O)[C@@H]1CCCN1C(=O)[C@@H](NC(=O)OC(C)(C)C)C(C)C)C(C)C (stereo not given in full) | – | < 3.30 | – | 34.5497 ×10⁵ U/mL | – | – | inactive | – | – | – | –
6 | CC(C)C(NC(=O)[C@@H]1CCCN1C(=O)[C@@H](NC(=O)OC(C)(C)C)C(C)C)C(=O)N(C)C1CC1 (stereo not given in full) | – | < 3.30 | – | 8.3844 ×10⁵ U/mL | – | – | inactive | – | – | – | –
7 | C=CCN(C)C(=O)C(NC(=O)[C@@H]1CCCN1C(=O)[C@@H](NC(=O)OC(C)(C)C)C(C)C)C(C)C (stereo not given in full) | – | < 3.30 | – | 36.2553 ×10⁵ U/mL | – | – | inactive | – | – | – | –
8 | CCCC(NC(=O)[C@@H]1CCCN1C(=O)[C@@H](NC(=O)OC(C)(C)C)C(C)C)C(=O)c1nccs1 (stereo not given in full) | – | < 3.30 | > 500 µM | – | < 3.30 | < 3.82 | inactive | – | – | – | –
9 | CC(C)C(NC(=O)[C@@H]1CCCN1C(=O)[C@@H](NC(=O)OC(C)(C)C)C(C)C)C(=O)N(C)C (stereo partly drawn) (Boc-Val-Pro-[ξV]-NMe2) | – | < 3.30 | – | 30.9343 ×10⁵ U/mL | – | – | inactive | – | – | – | –
10 | CCCC(NC(=O)[C@@H]1CCCN1C(=O)[C@@H](NC(=O)OC(C)(C)C)C(C)C)P(=O)(Oc1ccccc1)Oc1ccccc1 (mixture of isomers) | – | < 3.30 | > 500 µM | 1.49 ×10⁵ U/mL | < 3.30 | 6.17 | inactive | – | – | 0.4583 ×10⁵ U/mL | –
11 | CCC(=O)C(=O)C(NC(=O)[C@@H]1CCCN1C(=O)[C@@H](NC(=O)OC(C)(C)C)C(C)C)C(C)C (mixture of isomers) | – | < 3.30 | > 500 µM | 57 ×10⁵ U/mL | < 3.30 | 5.33 | inactive | – | – | 351 ×10⁵ U/mL | –
12 | CC(C)C(CO)NC(=O)[C@@H]1CCCN1C(=O)[C@@H](NC(=O)OC(C)(C)C)C(C)C (mixture of isomers) | – | < 3.30 | – | 34.6007 ×10⁵ U/mL | – | – | inactive | – | – | – | –
13 | CC(C)C(NC(=O)[C@@H]1CCCN1C(=O)[C@@H](NC(=O)OC(C)(C)C)C(C)C)C(=O)c1nccs1 (mixture of isomers) | – | < 3.30 | – | 33.1 ×10⁵ U/mL | – | – | inactive | – | – | 1.983 ×10⁵ U/mL | –
14 | CCC(C)C(NC(=O)[C@@H]1CCCN1C(=O)[C@@H](NC(=O)OC(C)(C)C)C(C)(C)C)P(=O)(Oc1ccccc1)Oc1ccccc1 (mixture of isomers) | – | < 3.30 | > 500 µM | 0.1099 ×10⁵ U/mL | 6.28 | 5.63 | inactive | – | – | 0.2042 ×10⁵ U/mL | –
15 | CCC(C)C(NC(=O)[C@@H]1CCCN1C(=O)[C@@H](NC(=O)OC(C)(C)C)C(C)(C)C)C(=O)c1nc2ccccc2s1 (mixture of isomers) | – | < 3.30 | > 500 µM | 2.829 ×10⁵ U/mL | < 3.30 | 5.32 | inactive | – | – | 0.2193 ×10⁵ U/mL | –
16 | CC(C)C(NC(=O)[C@@H]1CCCN1C(=O)[C@@H](NC(=O)OC(C)(C)C)C(C)C)C(=O)c1nc2ccccc2s1 (mixture of isomers) | – | 3.49 | > 500 µM | 2.539 ×10⁵ U/mL | < 3.30 | 5.59 | 1.06 | – | – | 0.04744 ×10⁵ U/mL | 4 log10CFU
17 | CC(C)[C@H](NC(=O)OC(C)(C)C)C(=O)N1CCC[C@H]1C(=O)NC(C(C)(C)C)P(=O)(Oc1ccccc1)Oc1ccccc1 (mixture of isomers) | – | < 3.30 | > 500 µM | 0.217 ×10⁵ U/mL | < 3.30 | < 3.30 | inactive | – | – | 5.344 ×10⁵ U/mL | –
18 | CC(C)C(NC(=O)[C@@H]1CCCN1C(=O)[C@@H](NC(=O)OC(C)(C)C)C(C)C)C(=O)C(=O)C1CC1 (mixture of isomers) | – | < 3.30 | > 500 µM | 55.0347 ×10⁵ U/mL | < 3.30 | – | inactive | – | – | – | –
19 | CCC(C)C(NC(=O)[C@@H]1CCCN1C(=O)[C@@H](NC(=O)OC(C)(C)C)[C@@H](C)CC)P(=O)(Oc1ccccc1)Oc1ccccc1 (mixture of isomers) | – | 4.07 | > 500 µM | 0.1134 ×10⁵ U/mL | 5.89 | 6.08 | – | – | – | 0.3958 ×10⁵ U/mL | –
20 | CC[C@H](C)[C@H](NC(=O)OC(C)(C)C)C(=O)N1CCC[C@H]1C(=O)NC(C(C)C)P(=O)(Oc1ccccc1)Oc1ccccc1 (mixture of isomers) | – | 4.60 | > 500 µM | 0.5089 ×10⁵ U/mL | < 3.30 | 6.40 | 14.3 | – | – | 10.8851 ×10⁵ U/mL | –
21 | CCC(C)C(NC(=O)[C@@H]1CCCN1C(=O)[C@@H](NC(=O)OC(C)(C)C)C(C)C)P(=O)(Oc1ccccc1)Oc1ccccc1 (mixture of isomers) | – | 4.74 | > 500 µM | 0.09231 ×10⁵ U/mL | 4.42 | 6.44 | 20 | – | – | 43.9246 ×10⁵ U/mL | –
22 | CC(=O)C(=O)C(NC(=O)[C@@H]1CCCN1C(=O)[C@@H](NC(=O)OC(C)(C)C)C(C)C)C(C)C (mixture of isomers) | – | < 3.30 | > 500 µM | 86 ×10⁵ U/mL | < 3.30 | 5.87 | inactive | – | – | – | –
23 | CCC[C@H](NC(=O)OC(C)(C)C)C(=O)N1CCC[C@H]1C(=O)NC(C(C)C)P(=O)(Oc1ccccc1)Oc1ccccc1 (mixture of isomers) | – | 4.25 | > 500 µM | 17.0963 ×10⁵ U/mL | < 3.30 | 6.35 | – | – | – | 219.8 ×10⁵ U/mL | –
24 | CC(C)C(NC(=O)[C@@H]1CCCN1C(=O)[C@@H](NC(=O)OC(C)(C)C)C(C)(C)C)P(=O)(Oc1ccccc1)Oc1ccccc1 (mixture of isomers) | – | 5.03 | > 500 µM | 0.01548 ×10⁵ U/mL | < 3.30 | 6.17 | 33.3 | – | – | 0.03388 ×10⁵ U/mL | –

From ChEMBL document CHEMBL4393742, “Structure-activity analysis of peptidic Chlamydia HtrA inhibitors” (Bioorg Med Chem, 2019)
